# Compound activity (PubChem BioAssay)
# esBAF inh: inhibitors of esBAF chromatin remodeling in mouse ES cells; Bmi1-luciferase knock-in reporter, 24 h; 100% = twice the neutral-well signal; reporter increase, % at 12.5 µM; actives 2% (n = 350,000); AID 602393; in the data active = activation above about 40%; inconclusive = no clear call, values can overlap the other calls;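 also: 0% = median of the plate's neutral control wells and 100% = double that signal; a rise in the Bmi1 reporter signal indicates esBAF inhibition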
# MITF TRPM1 HTS: activators of MITF-driven TRPM1 promoter activity in SK-MEL-5 cells; SK-MEL-5 TRPM1-promoter luciferase, 24 h; % of positive control, neutral wells = 0; activation, % at 12.5 µM; actives 0.75% (n = 300,000);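 active = mean activation of at least 80% with every replicate also reaching 80%; inconclusive = mean reaches 80% but some replicate falls short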;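 also: 0% = neutral control wells and 100% = parthenolide positive control wells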
# Casp6 inh: caspase-6 (human) enzyme inhibition | P55212 | inhibition, % at 12.5 µM | AID 686996 | actives 0.53% (n = 350,000) | purified caspase-6, Z-VEID-R110 cleavage fluorescence;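 active = mean inhibition across replicates at least about 35%, with every replicate also reaching that limit, limit read from the data; inconclusive = only one of the two criteria met; inactive = neither criterion met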;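 also: 0% = median of neutral control wells and 100% = no fluorescence left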
# Target sequence (P55212 24-179 limits assumed): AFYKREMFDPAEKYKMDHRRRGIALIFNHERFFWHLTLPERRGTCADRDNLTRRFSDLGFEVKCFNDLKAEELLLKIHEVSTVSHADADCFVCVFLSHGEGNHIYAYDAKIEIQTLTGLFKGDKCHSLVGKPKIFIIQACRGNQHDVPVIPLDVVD
# Target sequence (P55212 194-293 limits assumed): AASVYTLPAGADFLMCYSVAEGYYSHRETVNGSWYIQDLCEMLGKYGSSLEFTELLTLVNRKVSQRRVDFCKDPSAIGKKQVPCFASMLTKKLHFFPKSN
# Wnt bcat act: activates Wnt/beta-catenin signaling in a reporter cell assay. activator, plate reader. actives 1.2% (n = 300,000). activation, % at 9.35 µM; in the data active = activation above about 30%, passing the limit was not always enough; inconclusive = no clear call, values can overlap the other calls;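 also: 0% = neutral control wells and 100% = positive control wells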
# Xi reactivation: X-chromosome reactivation activator; activation, % at 7.58 µM; XiGFP mouse fibroblasts, % GFP-positive cells imaging, 3 d; cells co-treated with 5-aza-dC sensitizer; scaled so ellipticine positive control = 100%; actives 0.055% (n = 360,000);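 active = mean normalized replicate activation at least 10% and every replicate at or above 10%; inconclusive = only one of the two criteria met; inactive = mean below 10% and not all replicates reach 10%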;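 also: 0% = median of on-plate neutral control wells and 100% = ellipticine 6 µM median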
#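 System: SV40-immortalized XiGFP fibroblast cells, line 68-5-11 / Incubation: 3-day compound exposure, then 15 min fixation at room temperature / Compound: single concentration per compound, delivered by pin transfer / Buffer or medium: DMEM plus 5-aza-dC sensitizer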
# NSD2 HMT inh: NSD2 (human) methyltransferase inhibition | AID 743445 | NSD2 peptide methylation, AlphaScreen, 120 min | O96028 | actives 0.54% (n = 310,000) | inhibition, % at 12.5 µM; in the data active = inhibition above about 50%
# * = called active by the depositor; ? = inconclusive; nt = no result shown. Shown are actives, neighbours in structure and some others; about 3% of the full set was active somewhere.
SMILES,esBAF inh,MITF TRPM1 HTS,Casp6 inh,Wnt bcat act,Xi reactivation,NSD2 HMT inh
O=C(CSc1ccc2c(c1)OCCO2)NCc1ccccc1,nt,6.7,38.0*,-0.6,0.4,-1.3
COc1cc(/C=N/OCC(=O)NC2CCCCC2C)ccc1OCc1ccc(Cl)cc1 (configuration not stated),98.3*,41.7,nt,47.4*,0.0,-4.1
CC(C)(C)c1ccc(C(=O)CS(=O)(=O)c2ccccc2)cc1,9.2,108.0*,nt,nt,nt,-1.8
CC(CC(=O)Nc1nc2ccccc2[nH]1)c1ccccc1 (configuration not stated),70.1*,60.5,nt,2.3,nt,-2.9
CCN1c2ccccc2-c2nc3ccccc3n2C1c1cccnc1 (configuration not stated),-2.5,-0.9,nt,nt,nt,-8.8
CSc1ccc(-c2nnn(Cc3ccc(C)cc3)n2)cc1,nt,94.3*,nt,nt,nt,-23.6
O=C(Nc1cccc2ccccc12)c1ccc2sc([C@@H]3O[C@H](CO)[C@@H](O)[C@H]3O)nc2c1,41.7*,nt,2.2,0.0,-0.1,-1.5
Oc1ccc(CN2CCN(Cc3ccccc3)CC2)c2cccnc12,5.6,nt,nt,5.6,nt,nt
Cc1ccc(C2CCN(C(=O)Nc3ccccc3)C2)cc1 (configuration not stated),53.2*,?,nt,nt,nt,-4.6
Cc1ccccc1S(=O)(=O)NCC[C@H]1CC[C@H](NC(=O)C2CCCCC2)[C@@H](CO)O1,3.6,nt,-0.9,nt,0.2,nt
C[C@@H]1CN([C@@H](C)CO)C(=O)c2cc(NS(=O)(=O)c3cccs3)ccc2O[C@@H](C)CCCCO[C@H]1CN(C)C(=O)CCCN(C)C,-0.2,nt,-19.6,nt,0.0,nt
Cc1ccc(NC2=C(N3CCOCC3)C(=O)c3ccccc3C2=O)cc1,-5.6,-6.5,nt,nt,nt,100.5*
NC(=O)C1CCN(c2nc(-c3ccc(F)cc3)cs2)CC1,-2.1,7.4,0.9,2.2,0.0,nt
CSc1nnc2c(n1)OC=Nc1ccc(Br)cc1-2,nt,-12.2,0.3,3.5,0.0,3.9
O=C(CSc1nnc(Nc2ccccc2F)s1)Nc1cccc(S(=O)(=O)N2CCCCC2)c1,42.9*,30.1,nt,20.3,0.0,-0.6
CC1(C)CC(/C=C/c2ccccc2)=Nc2ccccc2N1,nt,95.0*,-4.4,-4.5,0.0,8.0
O=C(C1CC1)N1CC2(C1)[C@@H](c1ccccc1)[C@@H](CO)N2CCC(F)(F)F,nt,nt,0.3,nt,0.0,nt
COc1ccc(/C=C/c2ccc3cccc(O)c3n2)c(OC)c1OC,83.7*,16.9,-3.4,57.3*,?,1.6
CC(=O)N(C)C[C@@H]1Oc2cc(C#Cc3ccc(F)cc3)ccc2S(=O)(=O)N([C@@H](C)CO)C[C@H]1C,-12.3,nt,2.1,nt,0.1,nt
Cc1cc(C(=O)Nc2cccnc2)cs1,2.2,11.9,nt,nt,nt,26.5
COc1ccc(C(=O)Nc2nc3ccccc3s2)cc1,-62.0,nt,-3.4,10.5,0.0,-2.9
Cc1ccc(NC(=O)c2nnn(CC(=O)Nc3ccc4c(c3)OCO4)c2N)cc1C,18.5,5.9,-3.1,2.1,0.0,-3.4
O=C1CC(c2ccccc2)Oc2ccc(Cl)cc21 (configuration not stated),nt,5.3,0.6,0.4,0.0,-3.9
CO[C@@H]1CN(C)C(=O)c2cc(NC(C)=O)ccc2OC[C@H](C)N(Cc2cccnc2)C[C@H]1C,0.3,nt,nt,nt,0.1,nt
CC1CCCCC12NC(=O)N(CC(=O)NCc1ccco1)C2=O (configuration not stated),-1.9,-1.8,0.1,-1.6,0.1,0.1
SMILES,esBAF inh,MITF TRPM1 HTS,Casp6 inh,Wnt bcat act,Xi reactivation,NSD2 HMT inh
C/C(=C\C(=S)Nc1ccccc1)Nc1ccc2ccccc2c1,nt,14.4,-0.6,52.2*,0.0,0.8
CSc1ccccc1NC(=O)Nc1ccc(Cl)cc1,49.6*,35.2,nt,-4.9,nt,-3.3
C[C@H]1CN(C)C(=O)Cc2ccccc2O[C@@H]1CN(C)C,nt,nt,nt,nt,0.1,nt
O=c1[nH]c2ccccc2nc1/C=C/c1ccc(O)cc1,51.1*,60.7,1.1,10.2,0.0,nt
c1ccc2c(c1)Cc1cc3ccccc3nc1-2,10.7,62.4,-1.4,44.4*,0.0,nt
CC(C)c1ccc(-c2nc3c([nH]2)c(=O)n(C)c(=O)n3C)cc1,6.6,-3.3,nt,-0.6,nt,9.5
Nc1ccccc1C(=O)N/N=C1/C2CN3CCN(C2)CC1(Cc1ccccc1)C3,nt,14.2,1.3,2.3,0.0,1.2
CSc1ccc(/C=N/Nc2cccc(C(=O)O)c2)cc1,nt,-78.7,nt,nt,nt,99.5*
O=C(Nc1ccc(CN2CCOCC2)cc1)c1cc2ccccc2o1,24.5,105.4*,nt,nt,nt,0.2
Cc1cccc(C(=O)Nc2ccc3c(c2)ncn3C)c1,2.1,125.5*,-2.9,22.3,-0.1,2.8
CN1CCS/C1=C/C=C1\SC(=S)N(CC(=O)O)C1=O,-11.3,8.7,29.5,-2.5,0.4,9.8
Cc1ccc(C)n1-c1ccc(C(=O)NCc2cccnc2)cc1,nt,-7.8,nt,nt,nt,nt
COc1ccc(OCC2CNC(=O)O2)cc1 (configuration not stated),nt,-0.8,-2.6,nt,0.0,-1.3
N#Cc1ccccc1NC(=O)CSc1nccn1CCc1ccccc1,56.0*,51.7,nt,nt,nt,0.3
Cc1noc(C)c1NC(=O)N(C)C[C@@H]1Oc2ncc(C#CC3CCCC3)cc2C(=O)N([C@@H](C)CO)C[C@H]1C,1.4,nt,-1.3,nt,-0.6,nt
O=c1[nH]c2ccccc2nc1/C=C/c1ccc(F)cc1,55.7*,47.1,0.7,-0.8,0.2,3.0
CCN(CC)c1ccc2c(-c3ccc(S(=O)(=O)O)cc3S(=O)(=O)[O-])c3ccc(=[N+](CC)CC)cc-3oc2c1,-51.8,-57.9,-39.6,nt,nt,61.3*
CC(=O)c1ccc(NC(=O)c2cccs2)cc1,32.0,58.1,14.1,15.4,nt,nt
COc1ccc(/C=C/C(=O)c2ccccc2O)cc1,86.9*,140.7*,nt,nt,nt,nt
C[C@@H]1CN([C@@H](C)CO)C(=O)c2cc(C#C[C@@H](C)O)cnc2O[C@H]1CN(C)C(=O)Nc1ccc(F)cc1,3.8,nt,-0.7,nt,-1.2,nt
Cc1occc1C(=O)N/N=C/c1c[nH]c2ccccc12,50.0*,56.2,2.1,1.4,nt,4.8
O=C(NC[C@@H]1CC[C@@H]2[C@@H](CN2Cc2ccccc2F)O1)C1CC1,nt,nt,-0.8,nt,nt,nt
C/C=C/c1ccccc1[C@@H]1[C@@H](C#N)N(C(C)=O)[C@H]1CO,nt,nt,1.8,nt,0.0,nt
COc1ccc2nc(NC(C)=O)sc2c1,31.7,39.1,nt,?,nt,nt
Cc1cnc(C(=O)Nc2ccc(OC(F)(F)F)cc2)cn1,44.5*,nt,-1.6,8.2,0.0,-2.5
CC(=O)c1ccccc1NC(=O)c1ccc(N2CCCC2=O)cc1,?,60.0,2.0,19.5,0.2,0.0
O=C(NCc1ccccc1)c1cccc2c1C(=O)c1ccc(/C=C/c3ccccc3)cc1S2(=O)=O,-1.6,-1.3,nt,-8.9,17.8*,nt
Cc1cc(N2CCCC2)ccc1NC(=O)CN1C(=O)NC2(CCCCC2)C1=O,-1.9,3.6,39.2*,1.7,-0.1,5.5
